{
  "source": "the EternaBench riboswitch data",
  "system": "MS2 coat protein",
  "assay": "apparent Kd, MS2 coat protein; higher = weaker binding; RNA-MaP array; FMN 200 µM where present",
  "how_it_was_run": "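Designs on Illumina sequencing-chip clusters, transcribed by stalled E. coli RNA polymerase, were exposed to SNAP-549-labelled MS2 coat protein in doubling steps from 0.7 or 1.5 nM up to 3 µM, without and then with constant ligand. The buffer held 100 mM Tris-HCl pH 7.5, 80 mM KCl, 4 mM MgCl2, BSA, DTT, yeast tRNA and Tween-20. Apparent Kd values are medians of filtered per-cluster binding-curve fits to green signal normalised to red-channel RNA signal and control-cluster median Fmax.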",
  "key": {"[1]": {"conditions": "designed as: OFF switch for flavin mononucleotide, no ligand"}, "[2]": {"conditions": "ligand present: flavin mononucleotide, designed as: OFF switch for flavin mononucleotide"}, "[3]": {"conditions": "designed as: ON switch for flavin mononucleotide, no ligand"}, "[4]": {"conditions": "ligand present: flavin mononucleotide, designed as: ON switch for flavin mononucleotide"}},
  "data": [
    {"sequence": "CGGUGACGUGUAGGAUAUGGCGAUGGGUUUUGGCCAGAAGGACAUGAGGAUCACCCAUGUGGUAGAGGGUUGGCGGCUGCCCGU", "values": [
      {"measurement": "apparent Kd", "setting": "[1]", "value": 47.4, "unit": "nM"},
      {"measurement": "apparent Kd", "setting": "[2]", "value": 181, "unit": "nM"}
    ]},
    {"sequence": "ACCUUACAUGAGGAUCACCCAUGUUAGGAUAUCUCGCCCGCGCAAACACAGCGCAGGCAGAGAAGGGACGCGGG", "values": [
      {"measurement": "apparent Kd", "setting": "[1]", "value": 31.8, "unit": "nM"},
      {"measurement": "apparent Kd", "setting": "[2]", "value": 32.8, "unit": "nM"}
    ]},
    {"sequence": "UAGAAGUCAGGAUAUGCUGCUCGUCACUUGCGUGAUGAGUAGCAGAAGGGACAUGAGGAUCACCCAUGUAAAGG", "values": [
      {"measurement": "apparent Kd", "setting": "[1]", "value": 208, "unit": "nM"},
      {"measurement": "apparent Kd", "setting": "[2]", "value": 424, "unit": "nM"}
    ]},
    {"sequence": "UGGUACUAGGGAGGAUAUGGGAAGAUACAUGAGGAUCACCCAUGUUUAAGAAUGCCGAGAGGCAACUAGAAGGCCCUAGUGCCU", "values": [
      {"measurement": "apparent Kd", "setting": "[3]", "value": 432, "unit": "nM"},
      {"measurement": "apparent Kd", "setting": "[4]", "value": 19.2, "unit": "nM"}
    ]},
    {"sequence": "AGUUUGCGGCAGGAUAUCCAUCCGCGGUGUGGUGGAGAAGGGCUGACAUGAGGAUCACCCAUGUGCGUCCUGUA", "values": [
      {"measurement": "apparent Kd", "setting": "[1]", "value": 23.2, "unit": "nM"},
      {"measurement": "apparent Kd", "setting": "[2]", "value": 32.5, "unit": "nM"}
    ]},
    {"sequence": "AGUAGAUCAGGAUAUACGUAAAUGGUAAUUAUGUAACUUCUACAUGAGGAUCACCCAUGUAGAAGGGAUCUACA", "values": [
      {"measurement": "apparent Kd", "setting": "[1]", "value": 13.6, "unit": "nM"},
      {"measurement": "apparent Kd", "setting": "[2]", "value": 13.4, "unit": "nM"}
    ]},
    {"sequence": "GGUGGGAGGUAGACUGGACGGGCAACAUGAGGAUCACCCAUGUAGGAUAUCGUGUGUGUCAACGACGAGAAGGGCGUAGGCGGA", "values": [
      {"measurement": "apparent Kd", "setting": "[1]", "value": 20.3, "unit": "nM"},
      {"measurement": "apparent Kd", "setting": "[2]", "value": 17.1, "unit": "nM"}
    ]},
    {"sequence": "GUGUACAUAUCAGGAUAUCUAUUUCCUACAUGAGGAUCACCCAUGUAGAUGAUCACCCAUGUAAAGGAGAAGGGAUAUGUAUAC", "values": [
      {"measurement": "apparent Kd", "setting": "[3]", "value": 384, "unit": "nM"},
      {"measurement": "apparent Kd", "setting": "[4]", "value": 222, "unit": "nM"}
    ]},
    {"sequence": "ACAAAUUAGUGAGGAUAUGCUAAAUUUAUAACAGCAGAAGGCACAAACCUCAAGACAUGAGGAUCACCCAUGUGGAAUAUAGAU", "values": [
      {"measurement": "apparent Kd", "setting": "[1]", "value": 68, "unit": "nM"},
      {"measurement": "apparent Kd", "setting": "[2]", "value": 139, "unit": "nM"}
    ]},
    {"sequence": "AAUAUGUUGCAGAAGGUUAUAUUUUUUUCGUACCUCAUGACAUGAGGAUCACCCAUGUAUUUGUUGAAGGAUAUGCAAUAUAUU", "values": [
      {"measurement": "apparent Kd", "setting": "[1]", "value": 21.5, "unit": "nM"},
      {"measurement": "apparent Kd", "setting": "[2]", "value": 17.7, "unit": "nM"}
    ]},
    {"sequence": "UGAAUCAUGCCAUGCGCUGACAUGAGGAUCACCCAUGUGUACAAGGAUAUGUUGGUCGACGAUCGGCAGAAGGUGUAAUGGGAU", "values": [
      {"measurement": "apparent Kd", "setting": "[1]", "value": 319, "unit": "nM"},
      {"measurement": "apparent Kd", "setting": "[2]", "value": 764, "unit": "nM"}
    ]},
    {"sequence": "GGAAAGCGAGGAUAUACAUGAGGAUCACCCAUGUAAAAGAAAAGAAAAGAAAGAAAAUGUAGAAGGCGCAAAAA", "values": [
      {"measurement": "apparent Kd", "setting": "[1]", "value": 47.8, "unit": "nM"},
      {"measurement": "apparent Kd", "setting": "[2]", "value": 48.4, "unit": "nM"}
    ]},
    {"sequence": "AUAAUGUAAGGAUAUCAGUCGACUAGCUGCGGCUAGUCGACUGAGAAGGUACAUGAGGAUCACCCAUGUGUUCC", "values": [
      {"measurement": "apparent Kd", "setting": "[1]", "value": 133, "unit": "nM"},
      {"measurement": "apparent Kd", "setting": "[2]", "value": 868, "unit": "nM"}
    ]},
    {"sequence": "UCACGGAGCCUAGGAUAUACAUGAGGAUCACCCAUGUAUUAACGUUAGUGCUGGACUGAUUUGCUGUAGAAGGAGGUCACCGAA", "values": [
      {"measurement": "apparent Kd", "setting": "[1]", "value": 20.9, "unit": "nM"},
      {"measurement": "apparent Kd", "setting": "[2]", "value": 43.1, "unit": "nM"}
    ]},
    {"sequence": "CGUUUCAUGUCAGGAUAUCCGCGCAGCUUUACGCACGAUAUAAGGGAGCUUGGAGAAGGGACAUGAGGAUCACCCAUGUGCCUC", "values": [
      {"measurement": "apparent Kd", "setting": "[1]", "value": 8.6, "unit": "nM"},
      {"measurement": "apparent Kd", "setting": "[2]", "value": 12.4, "unit": "nM"}
    ]},
    {"sequence": "UAAAAGACUAGCAACUAACUCCACAUGAGGAUCACCCAUGUCUAGGAUAUGAGCAGCAAAGCUGCUUAGAAGGAGACGCUAGUC", "values": [
      {"measurement": "apparent Kd", "setting": "[1]", "value": 6.48, "unit": "nM"},
      {"measurement": "apparent Kd", "setting": "[2]", "value": 6.1, "unit": "nM"}
    ]},
    {"sequence": "GUGCCUUGGGAGAAGGCAGCAUGCAAAGCAUUCUGAGGAUAUUCAUACCGGAAACGGACAUGAGGAUCACCCAUGUGGCACAAA", "values": [
      {"measurement": "apparent Kd", "setting": "[3]", "value": 1470, "unit": "nM"},
      {"measurement": "apparent Kd", "setting": "[4]", "value": 72.1, "unit": "nM"}
    ]},
    {"sequence": "ACAUGAGGAUCACCCAUGUUAAACGAGGAUAUUUGACUGCACAUGAGGUUCACCCAUGUCCUGCCGAAGAAGGUGUGAAUAAUU", "values": [
      {"measurement": "apparent Kd", "setting": "[3]", "value": 33.9, "unit": "nM"},
      {"measurement": "apparent Kd", "setting": "[4]", "value": 32.6, "unit": "nM"}
    ]},
    {"sequence": "AUAUCUCUGUAAGGAUAUAGAUGGUAUACGCCUCCGACAUGAGGAUCACCCAUGUUAUAUUUUGUCUAGAAGGUACAGUGUCGG", "values": [
      {"measurement": "apparent Kd", "setting": "[3]", "value": 656, "unit": "nM"},
      {"measurement": "apparent Kd", "setting": "[4]", "value": 292, "unit": "nM"}
    ]},
    {"sequence": "AAUAAACUCACAGGAUAUAGCAUAGUCGGCGUGAACUUAAUGGCGACUAUGCUAGAAGGGUGACCACAUGAGGAUCACCCAUGU", "values": [
      {"measurement": "apparent Kd", "setting": "[3]", "value": 710, "unit": "nM"},
      {"measurement": "apparent Kd", "setting": "[4]", "value": 149, "unit": "nM"}
    ]}
  ]
}
